TbMetRS inhib: T. brucei MetRS inhibitors, primary screen, biochemical, luminescence; methionyl-tRNA synthetase (Trypanosoma brucei brucei); purified T. brucei MetRS, ATP depletion, Kinase-Glo luminescence; inhibition, % at 11.9 µM; actives 0.4% (n = 360,000);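 active = inhibition above a per-plate cutoff of the control wells' mean inhibition plus 3 SD, cut at about 5.5% in these data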
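Test system: purified T. brucei MetRS enzyme. Also added: ATP, methionine and E. coli bulk tRNA substrates. Compound: 11.9 µM single point. Schedule: 15 min enzyme-compound preincubation, 2 h reaction, 10 min detection, 25 °C. Signal: luciferase luminescence of residual ATP, Kinase-Glo. Evaluation: percent inhibition versus plate control medians. Controls: DMSO wells, low control.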
CAL PDZ FP-1: untagged CAL PDZ binding inhibitors, primary screen, biochemical, fluorescence polarization, HTS; actives 0.92% (n = 300,000); purified CAL PDZ, TMR-peptide fluorescence polarization, 1 h; inhibition, % at 24.9 µM; AID 602252, 2012; Golgi-associated PDZ and coiled-coil motif-containing protein (Homo sapiens), Q9HD26;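 active = mean inhibition of at least 30% with at least half of replicates also reaching 30%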
DYRK1A inh: rat Dyrk1A kinase inhibitors, primary screen, biochemical, single point, plate reader; inhibition, % at 12.5 µM; Dual specificity tyrosine-phosphorylation-regulated kinase 1A (Rattus norvegicus), Q63470; actives 0.43% (n = 310,000); ADP-Glo luminescence, NFATc1 peptide; in the data active = inhibition above about 50%
PvdQ acylase: P. aeruginosa PvdQ acylase inhibitors, primary screen, biochemical, fluorescence, plate reader and imaging, single point | PvdQ acylase [Pseudomonas aeruginosa LESB58] | purified PvdQ acylase | inhibition, % at 10 µM | actives 0.063% (n = 340,000) | AID 488965, 2010; in the data active = inhibition above about 30%, passing the limit was not always enough
CDK5 p35 inh: inhibitors of human CDK5/p35 kinase, primary screen, biochemical, single concentration. Cyclin-dependent kinase 5 (Homo sapiens) + Cyclin-dependent kinase 5 activator 1 (Homo …. Recombinant CDK5/p35, ADP-Glo luminescence, 60 min. inhibition, % at 10 µM. actives 0.01% (n = 330,000);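 active = highest replicate inhibition of at least 50% and at least 75% of replicates reaching 50%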
Target sequence (Q00535 whole entry, looked up): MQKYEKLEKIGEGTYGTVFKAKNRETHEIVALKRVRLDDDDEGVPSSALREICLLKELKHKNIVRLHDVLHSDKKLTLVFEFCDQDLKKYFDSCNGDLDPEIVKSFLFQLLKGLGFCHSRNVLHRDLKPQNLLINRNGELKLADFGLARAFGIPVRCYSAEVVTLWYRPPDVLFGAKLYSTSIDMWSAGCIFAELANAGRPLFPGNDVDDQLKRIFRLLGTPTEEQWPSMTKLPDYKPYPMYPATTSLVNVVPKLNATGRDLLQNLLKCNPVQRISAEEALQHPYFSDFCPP
Target sequence (Q15078 whole entry, looked up): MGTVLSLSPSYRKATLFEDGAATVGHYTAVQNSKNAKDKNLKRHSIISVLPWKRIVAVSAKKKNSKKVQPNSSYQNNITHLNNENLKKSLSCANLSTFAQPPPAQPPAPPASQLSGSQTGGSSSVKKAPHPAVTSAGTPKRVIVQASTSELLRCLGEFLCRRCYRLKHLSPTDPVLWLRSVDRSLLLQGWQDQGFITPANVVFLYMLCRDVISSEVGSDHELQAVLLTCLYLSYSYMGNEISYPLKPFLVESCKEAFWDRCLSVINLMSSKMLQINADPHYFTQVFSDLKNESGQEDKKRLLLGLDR
CAL PDZ FP-2: CAL PDZ peptide-binding inhibitors, primary screen, biochemical, fluorescence polarization, Cer-tagged CAL PDZ, HTS; Golgi-associated PDZ and coiled-coil motif-containing protein (Homo sapiens), Q9HD26; purified CAL PDZ, TMR-peptide fluorescence polarization, 1 h; inhibition, % at 20 µM; actives 0.02% (n = 330,000); AID 504414, 2011;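 active = highest replicate inhibition of at least 40%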
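Test system: purified CerCALP PDZ construct; Compound dosing: one concentration, 20 µM compound; Also added: TMR-labelled reporter peptide T*-PRC34 bound in PDZ groove; Read-out: inhibition from polarization loss; Controls: unlabelled peptide and DMSO controls; Signal: FP readout, S and P plane fluorescence; Incubation: 1 h at RT.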
ADP-Glo artifact: ADP-Glo luciferase interference without Dyrk1A, dose response, artefact control for Dyrk1A inhibitor project, biochemical, luminescence, cherry-pick, set 02. shares compounds with DYRK1A inh. ADP-Glo luciferase artifact assay, no Dyrk1A. AC50, µM (series often up to 12 µM). 1,300 tested, under 10 active;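 active = fitted half-maximal dose AC50 no more than ten times the top valid tested dose, with luminescence dropping as dose rises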
A number is an active result; – = inactive; · = not tested or not shown. A selection: hits, their analogues and other compounds. The true share with any hit is near 1.4%.

SMILES | TbMetRS inhib | CAL PDZ FP-1 | DYRK1A inh | PvdQ acylase | CDK5 p35 inh | CAL PDZ FP-2 | ADP-Glo artifact
O=C(NCc1ccccc1)C1=C[C@@H](c2ccc(C(F)(F)F)cc2)C[C@@H](OCCCCO)O1 | – | – | – | – | – | – | ·
CCOC(=O)[C@]12CCCC=C1N(Cc1ccc3c(c1)OCO3)C(=O)[C@H](CC(=O)N1CCCCC1)C2 | – | · | · | · | · | · | ·
CC(Oc1ccccc1)C(=O)NCc1cccnc1 (stereo unspecified) | – | – | – | – | – | – | ·
CCOCCOc1nc2c(c(=O)n(C)c(=O)n2C)n1Cc1ccc(C)cc1 | – | · | 60 | – | – | – | –
CCC(=O)N1CCN(c2ccnc3cc(Cl)ccc23)CC1 | – | – | 55 | – | – | – | –
CC(C)C[C@H]1CN(CCCC[C@H]2CNC(=O)C(=O)N2CCC2CCCCC2)C(=O)C(=O)N1CCc1ccccc1 | – | · | · | · | · | · | ·
O=C(O)c1ccc(-n2cc(-c3cc4ccccc4oc3=O)[nH]c2=S)cc1 | – | – | 67 | – | – | – | –
O=C1NC(=O)/C(=C\c2ccc(Oc3cnccn3)cc2)S1 | – | – | 59 | – | – | – | –
c1cncc(-c2nc3ccccc3[nH]2)c1 | – | – | 51 | – | – | – | –
CCN1CCN(c2nc(Nc3cccc(C)c3)nc(N)c2[N+](=O)[O-])CC1 | – | – | 60 | – | – | – | –
Nc1nc(Nc2ccccc2)sc1C(=O)c1ccccc1 | – | · | 81 | – | 82 | – | –
O=C1C(C=Nc2ccccc2)=C(O)c2ccccc21 | – | – | – | – | – | – | ·
Nc1ccn(C2OC(COC(=O)C34CC5CC(CC(C5)C3)C4)C(O)C2O)c(=O)n1 (stereo unspecified) | – | – | – | – | – | – | ·
COc1cc(C(=O)NCCCNC(=O)c2cc(OC)c(OC)c(OC)c2)cc(OC)c1OC | – | · | · | · | · | · | ·
NS(=O)(=O)c1ccc(Nc2nc(-c3ccc(O)cc3O)cs2)cc1 | – | – | 68 | – | – | – | –
Cn1c(=O)c2cc(NC(=O)CCc3ccc4c(c3)OCO4)ccc2n1Cc1ccc(F)cc1 | – | · | · | · | · | · | ·
COc1cc(NC2c3ccccc3C(=O)N2Cc2ccccc2)cc(OC)c1OC (stereo unspecified) | – | – | – | – | – | – | ·
CS(=O)(=O)c1ccc(-c2cn3cc(C(=O)O)ccc3n2)cc1 | – | – | 77 | – | – | – | –
CSc1nc(SCC(N)=O)c2c3c(sc2n1)CN(C)CC3 | – | – | 85 | – | – | · | –
CSCC(=O)Nc1nc(-c2ccc3c(c2)OCCO3)cs1 | – | – | 68 | – | – | – | –
CCOC(=O)[C@]12CCC=C1N(Cc1ccccc1)C(=O)[C@H](CC(=O)NCc1cccs1)C2 | – | · | · | · | · | · | ·
CN1CCc2cc3c(c4c2[C@H]1[C@H](O)c1ccccc1-4)OCO3 | – | – | 82 | – | – | – | –
O=C1C=CC(O)(c2cc(=O)c3c(O)cc(O)cc3o2)C=C1 | – | – | 51 | – | – | – | –
COc1nc(C)ccc1-c1noc(-c2ccccn2)n1 | – | · | 57 | – | – | – | –
N#Cc1c2ccc(O)cc2n2ccccc12 | – | – | 87 | – | – | – | –
SMILES | TbMetRS inhib | CAL PDZ FP-1 | DYRK1A inh | PvdQ acylase | CDK5 p35 inh | CAL PDZ FP-2 | ADP-Glo artifact
Nc1nnc(CC(=O)N/N=C/c2ccc(-c3cccc(C(=O)O)c3)o2)s1 | – | – | – | – | – | – | ·
COC(=O)c1ccc(NC(=O)c2sc3nc(-c4ccccc4)cn3c2C)cc1 | – | · | – | – | – | – | ·
CCCC(=O)Nc1nc(-c2ccc3c(c2)OCCO3)cs1 | – | · | 55 | – | – | – | –
CCCCOc1cccc(C(=O)NC(=S)Nc2ccc(Cl)c(C(=O)O)c2)c1 | – | · | 66 | – | – | – | –
COC(=O)c1cc(-c2ccccc2)on1 | – | – | – | – | – | – | ·
COc1ccc(NC(=O)/C(C#N)=C/c2ccc(-c3ccccc3C(=O)O)o2)cc1 | – | – | – | – | – | – | ·
COc1ccc(OC)c(C2=Nn3c(nnc3-c3ccco3)SC2)c1 | – | · | 74 | – | – | – | –
O=C1NC[C@H](CCCCN2C[C@H](Cc3ccccc3)N(CCC3CCCCC3)C(=O)C2=O)N(Cc2ccccc2)C1=O | – | · | · | · | · | · | ·
Cn1c2c(c(=O)n(C)c1=O)CS(=O)c1ccccc1N2 (stereo unspecified) | – | · | · | · | · | · | ·
CCCCCCCCN1C(=O)[C@H](CC(=O)N2CCN(C(=O)C3CC3)CC2)C[C@@]2(C(=O)OC)CC(C)(C)CC=C12 | – | · | · | · | · | · | ·
Cc1occc1C(=O)/C(C#N)=C/c1ccc(O)c(Br)c1 | – | – | 67 | – | – | – | –
Cc1nnc(SCC(=O)NC(C)(C)C)n1NCc1ccc(Cl)cc1 | – | – | – | – | – | – | ·
CCCC[n+]1ccc(-c2nc3ccc([N+](=O)[O-])cc3[nH]2)cc1 | – | – | 83 | – | – | – | –
CCOC(=O)C1=C(C)OC(N)=C(C#N)C1c1ccc(O)c(OC)c1 (stereo unspecified) | – | – | 51 | – | – | – | –
COc1ccc(NC(=O)/C(C#N)=C\c2ccc(-c3cccc(C(=O)O)c3C)o2)cc1 | – | – | 78 | – | – | – | –
COc1ccc(NC(=O)CN(C)C(=O)c2cn(-c3ccccc3)nc2-c2cccs2)cc1 | – | – | – | – | – | – | ·
COc1cc(O)cc2cc3c(c(O)c12)C(=O)CC(C)(O)O3 (stereo unspecified) | – | – | 108 | – | – | – | –
COc1ccc(NC(=O)N(C)C[C@H]2Oc3ccc(NC(=O)CCN4CCOCC4)cc3C(=O)N([C@H](C)CO)C[C@@H]2C)cc1 | – | – | 56 | – | – | – | –
COc1ccc(CNC(=O)c2ccc(-n3ccnc3)c3ccoc23)cc1OC | – | · | · | · | · | · | ·
COc1cc2c(cc1OC)C(=O)C(Br)CC2 (stereo unspecified) | – | · | · | · | · | · | ·
CC1Cc2ccccc2N1C(=O)COC(=O)c1cc(Br)ccc1O (stereo unspecified) | – | – | – | – | – | – | ·
O=C1N/C(=N/S(=O)(=O)Cc2ccccc2)S/C1=C/c1ccc2c(c1)OCO2 | – | – | 92 | – | – | – | –
O=C(NC1CCCCC1)C1c2ccccc2OCC(=O)N1CCc1c[nH]c2ccccc12 (stereo unspecified) | – | · | · | · | · | · | ·
COc1ccc(OC)c(NC(=O)Nc2nc(C(N)CCc3ccccc3)cs2)c1 (stereo unspecified) | – | · | · | · | · | · | ·
CC(C)NC(=O)Nc1cccc2c1O[C@H](CN(C)C(=O)NC1CCCCC1)[C@H](C)CN([C@H](C)CO)C2=O | – | – | 51 | – | – | – | –
O=C(COc1ccccc1)Nc1cccc(-c2cn3cccnc3n2)c1 | – | – | 54 | – | – | – | –
COc1cccc(NC(=O)c2sc(NC(=O)c3ccncc3)nc2C)c1 | – | – | 54 | – | – | – | –
Cc1nc2ccc(C(=O)N(C)Cc3ccco3)cn2c1N(C)CC1CCCCC1 | – | · | · | · | · | · | ·
